Structures are written as SMILES.

One test has as its system HepG2. The test can be described thus: Cytotoxicity against human HepG2 cells after 48 hrs by. The test is classed as cell-based. To be noted: HepG2, 48 h. The method in brief:
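HepG2 cells in supplemented Eagle's MEM, 3000 cells/well, plated onto predispensed compounds. Incubated 48 h at 37 °C, 80% humidity, 5% CO2. Viability read by CellTiter-Glo luminescence.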

Test [1] deals with Trypanosoma cruzi. The test can be described thus: Antitrypanosomal activity against trypomastigote forms of Trypanosoma cruzi Y infected in LLC-MK2 cells assessed as reduction in viable parasites after 24 hrs by Neubauer chamber counting method. In kind it is functional, organism-based. The note with it: LLC-MK2, 24 h. Summed up:
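Bloodstream trypomastigotes (Y strain) taken from supernatants of infected LLC-MK2 cells kept in RPMI-1640 with 10% FBS and gentamycin at 37 °C, 5% CO2. Plated at 4×10^5 cells/well with five concentrations of inhibitor in DMSO. Incubated 24 h at 37 °C, 5% CO2. Motile parasites counted in a Neubauer chamber. % inhibition taken against untreated cultures; IC50 from non-linear regression.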

For test [2], the system named is Trypanosoma cruzi. Put plainly: Trypanocidal activity against epimastigote forms of Trypanosoma cruzi Y assessed as reduction in viable parasites after 11 days by Neubauer chamber counting method. In kind it is functional, organism-based. The note with it: 264 h. The method in brief: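 Y-strain epimastigotes grown at 26 °C in LIT medium with 10% FBS, hemin, R9 and gentamycin. Seeded at 10^6 cells/well and exposed in triplicate to 1.23, 3.70, 11.11, 33.33 and 100 µg/mL inhibitor in DMSO. Incubated 11 days at 26 °C. Viable parasites counted in a Neubauer chamber against untreated culture. IC50 from non-linear regression; experiment run in duplicate.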

Test [3] deals with Cruzipain (Trypanosoma cruzi) (UniProt P25779). Put plainly: Inhibition of recombinant Trypanosoma cruzi cruzain using Z-Phe-Argaminomethylcoumarin as fluorogenic substrate preincubated at 50 uM for 10 mins before substrate addition by fluorimetry. Summed up:
(§1)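 Recombinant cruzain at 0.5 nM in 0.1 M sodium acetate pH 5.5 with 5 mM DTT and 0.01% Triton X-100. Compound pre-incubated with enzyme 10 min at a single screening concentration. […] Fluorescence followed 5 min at ex 340/em 440 nm. Activity relative to DMSO control; at least two independent experiments in triplicate.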

Test [4] has the same target. Put plainly: Inhibition of recombinant Trypanosoma cruzi cruzain using Z-Phe-Argaminomethylcoumarin as fluorogenic substrate preincubated at 100 uM for 10 mins before substrate addition by fluorimetry. Summed up:
as §1

Another test deals with Cruzipain (Trypanosoma cruzi, UniProt P25779). The test can be described thus: Inhibition of recombinant Trypanosoma cruzi cruzain using Z-Phe-Argaminomethylcoumarin as fluorogenic substrate preincubated for 10 mins before substrate addition by fluorimetry. Summed up:
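IC50 against recombinant cruzain (0.5 nM) in 0.1 M sodium acetate pH 5.5, 5 mM DTT, 0.01% Triton X-100. At least seven inhibitor concentrations, each pre-incubated 10 min with enzyme. Z-FR-AMC at 2.5 µM, fluorescence ex 340/em 440 nm followed 5 min. Two independent experiments in triplicate, normalized to DMSO control.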

Test [5] addresses Cruzipain (Trypanosoma cruzi) (UniProt P25779). Put plainly: Inhibition of recombinant Trypanosoma cruzi cruzain using Z-Phe-Argaminomethylcoumarin as fluorogenic substrate preincubated at 75 uM for 10 mins before substrate addition by fluorimetry. The method in brief: as §1

Cruzipain (Trypanosoma cruzi), sequence (P25779 123-467 limits assumed): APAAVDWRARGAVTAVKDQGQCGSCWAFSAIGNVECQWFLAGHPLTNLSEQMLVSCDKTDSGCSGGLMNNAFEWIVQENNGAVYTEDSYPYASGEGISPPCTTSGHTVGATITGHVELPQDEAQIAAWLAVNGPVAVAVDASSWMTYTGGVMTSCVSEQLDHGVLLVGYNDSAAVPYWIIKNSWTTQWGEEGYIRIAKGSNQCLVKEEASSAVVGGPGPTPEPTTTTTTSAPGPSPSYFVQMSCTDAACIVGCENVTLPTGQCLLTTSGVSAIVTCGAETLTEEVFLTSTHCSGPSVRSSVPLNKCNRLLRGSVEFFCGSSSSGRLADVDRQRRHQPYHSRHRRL
Cruzipain, sequence (P25779 whole entry): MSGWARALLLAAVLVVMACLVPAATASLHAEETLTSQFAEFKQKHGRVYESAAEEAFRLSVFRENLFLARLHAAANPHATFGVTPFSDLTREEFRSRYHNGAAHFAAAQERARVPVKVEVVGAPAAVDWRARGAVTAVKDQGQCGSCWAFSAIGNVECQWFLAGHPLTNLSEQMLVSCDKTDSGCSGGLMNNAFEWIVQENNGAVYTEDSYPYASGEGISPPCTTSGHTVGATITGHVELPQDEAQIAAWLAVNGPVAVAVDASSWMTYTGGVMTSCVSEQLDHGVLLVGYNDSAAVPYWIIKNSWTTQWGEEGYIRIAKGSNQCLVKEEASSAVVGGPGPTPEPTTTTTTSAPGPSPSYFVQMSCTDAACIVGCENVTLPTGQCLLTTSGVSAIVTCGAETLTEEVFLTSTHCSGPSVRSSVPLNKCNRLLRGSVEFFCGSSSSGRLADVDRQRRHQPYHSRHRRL

The IC50 is the midpoint of a concentration-inhibition curve. Broadly, the inhibition is the drop in the measured response relative to a control, in per cent. For the compound `Fc1ccc(-c2csc(N/N=C/c3ccccn3)n2)cc1`, the 50% inhibitory concentration (IC50) in the test with HepG2 worked out at 18.2 µM; in the test on Trypanosoma cruzi [1] it was 72.7 µM; in the test on Trypanosoma cruzi [2] it was 3.5 µM. Further, the inhibition in test [3] was found to be 22%.
Regarding `Cc1ccc(-c2csc(N/N=C/c3ccccn3)n2)cc1`, the concentration for half-maximal inhibition (IC50) was 100 µM in the test with HepG2, 16.8 µM in the test on Trypanosoma cruzi [1] and 3.8 µM in the test on Trypanosoma cruzi [2]. In addition, in test [4], the inhibition is 23%.
`C/C(=N\Nc1nc(-c2ccc3ccccc3c2)cs1)c1ccccn1`: the 50% inhibitory concentration (IC50) in the test with HepG2 was 100 µM; in the test on Trypanosoma cruzi [1] it was 2 µM; in the test with Trypanosoma cruzi [2], 4.1 µM; at Cruzipain, 0.01 µM. Besides, the inhibition in test [4] came to 94%.
Taken in the same sequence, the figures for `Brc1ccc(-c2csc(N/N=C/c3ccccn3)n2)cc1` were 100 µM, 2.2 µM, 2.2 µM, 9.5 µM and 86%.
With `C/C(=N/Nc1nc(-c2ccc(Cl)cc2)cs1)c1ccccn1`, the half-maximal inhibitory concentration (IC50) in the test on HepG2 was determined as 100 µM; in the test on Trypanosoma cruzi [1] it was 2.1 µM; in the test with Trypanosoma cruzi [2], 2.5 µM. Further, the inhibition in test [4] was -3%.
As for `Clc1ccc(-c2csc(N/N=C/c3ccccn3)n2)cc1Cl`, the IC50 in the test with HepG2 was 100 µM; in the test with Trypanosoma cruzi [1] it was 1.2 µM; in the test with Trypanosoma cruzi [2], 4 µM. For the same compound, in test [4], the inhibition was 21%.
`C/C(=N\Nc1nc(-c2ccc(C)cc2)cs1)c1ccccn1`: the IC50 turned out to be 100 µM in the test on HepG2, 1.7 µM with Trypanosoma cruzi [1], 2.5 µM in the test with Trypanosoma cruzi [2] and 0.4 µM on Cruzipain. Moreover, in test [4], the inhibition worked out at 90%.
On to `C/C(=N\Nc1nc(-c2cccc([N+](=O)[O-])c2)cs1)c1ccccn1`, for which the IC50 in the test on HepG2 came to 100 µM; in the test with Trypanosoma cruzi [1], 3.9 µM; in the test with Trypanosoma cruzi [2], 2.4 µM. Besides, the inhibition in test [5] was found to be 10%.
Consider `C/C(=N\Nc1nc(-c2ccc(Br)cc2)c(C)s1)c1ccccn1`, for which the IC50 in the test with HepG2 amounted to 85.1 µM; in the test with Trypanosoma cruzi [1], 2.3 µM; in the test on Trypanosoma cruzi [2] it was 2.3 µM. In test [4], the inhibition was found to be 27%.
Regarding `C/C(=N\NC(N)=S)c1ccccn1`, the IC50 was determined as 2.8 µM in the test with Trypanosoma cruzi [1] and 4.5 µM in the test on Trypanosoma cruzi [2]. Further, the inhibition in test [4] worked out at 5%.
Turning to `Clc1ccc(-c2csc(N/N=C/c3ccccn3)n2)c(Cl)c1`, the IC50 is 100 µM in the test with HepG2, 1.2 µM in the test on Trypanosoma cruzi [1] and 4.8 µM in the test on Trypanosoma cruzi [2]. Further, the inhibition in test [5] is 0%.
For `Clc1ccc(-c2csc(N/N=C/c3ccccn3)n2)cc1`, the IC50 in the test with HepG2 was determined as 100 µM; with Trypanosoma cruzi [1], 3.8 µM; in the test on Trypanosoma cruzi [2] it was 3.8 µM. Besides, the inhibition in test [5] is -1%.
`C/C(=N\Nc1nc(-c2ccc([N+](=O)[O-])cc2)cs1)c1ccccn1`: the IC50 in the test with HepG2 is 100 µM; in the test on Trypanosoma cruzi [1], 36.7 µM; in the test with Trypanosoma cruzi [2], 5.2 µM. Further, the inhibition in test [5] is 11%.
For `COc1ccc(-c2csc(N/N=C(\C)c3ccccn3)n2)cc1`, the IC50 was found to be 100 µM with HepG2, 2.1 µM in the test on Trypanosoma cruzi [1], 14.7 µM in the test with Trypanosoma cruzi [2] and 0.04 µM at Cruzipain. For the same compound, the inhibition in test [4] was determined as 95%.
For the compound `C/C(=N\Nc1nc(-c2ccc(Cl)cc2Cl)cs1)c1ccccn1`, the IC50 in the test with HepG2 is 100 µM; with Trypanosoma cruzi [1], 1.9 µM; in the test with Trypanosoma cruzi [2] it was 14.9 µM; on Cruzipain it was 4.8 µM. Also, the inhibition in test [4] turned out to be 81%.
Take `COc1ccc(-c2csc(N/N=C/c3ccccn3)n2)cc1`: the half-maximal inhibitory concentration (IC50) in the test on HepG2 is 100 µM; in the test with Trypanosoma cruzi [1] it was 4.8 µM; in the test on Trypanosoma cruzi [2], 5.6 µM. Besides, the inhibition in test [5] was 20%.
For `C/C(=N\Nc1nc(-c2ccc(Br)cc2)cs1)c1ccccn1`, the concentration for half-maximal inhibition (IC50) in the test with HepG2 came to 100 µM; in the test on Trypanosoma cruzi [1] it was 2.1 µM; in the test with Trypanosoma cruzi [2] it was 2.1 µM. For the same compound, the inhibition in test [4] was -8%.
As for `Cc1sc(N/N=C/c2ccccn2)nc1-c1ccc(Br)cc1`, the IC50 in the test on HepG2 is 100 µM; in the test on Trypanosoma cruzi [1], 2.6 µM; with Trypanosoma cruzi [2], 18.3 µM. In addition, in test [4], the inhibition was determined as 10%.
Taken in the same sequence, the figures for `O=[N+]([O-])c1ccc(-c2csc(N/N=C/c3ccccn3)n2)cc1` were 100 µM, 153 µM, 4.4 µM and 12%.
For the compound `C(=N\Nc1nc(-c2ccccc2)cs1)/c1ccccn1`, the IC50 in the test with HepG2 stood at 100 µM; in the test with Trypanosoma cruzi [1], 5.4 µM; in the test with Trypanosoma cruzi [2] it was 8.3 µM. In addition, in test [5], the inhibition came to 9%.
For `N/C(S)=N/N=C/c1ccccn1`, the IC50 in the test with Trypanosoma cruzi [1] turned out to be 17.3 µM; in the test with Trypanosoma cruzi [2], 120 µM. For the same compound, the inhibition in test [4] was determined as 1%.
On to `C(=N\Nc1nc(-c2ccc3ccccc3c2)cs1)/c1ccccn1`, for which the results for the IC50 in the test with HepG2, in the test on Trypanosoma cruzi [1] and with Trypanosoma cruzi [2] were 100 µM, 2.1 µM and 8.3 µM, respectively. Besides, the inhibition in test [4] was determined as 3%.
Turning to `C/C(=N\Nc1nc(-c2ccccc2)cs1)c1ccccn1`, the half-maximal inhibitory concentration (IC50) in the test with HepG2 was found to be 91.2 µM; in the test with Trypanosoma cruzi [1] it was 1.1 µM; in the test on Trypanosoma cruzi [2], 2.7 µM; on Cruzipain, 1.3 µM. Also, the inhibition in test [4] was 93%.
`O=[N+]([O-])c1cccc(-c2csc(N/N=C/c3ccccn3)n2)c1`: the half-maximal inhibitory concentration (IC50) with HepG2 was found to be 100 µM; with Trypanosoma cruzi [1], 74.2 µM; in the test with Trypanosoma cruzi [2] it was 2.5 µM; at Cruzipain it was 1.3 µM. Further, the inhibition in test [4] was 85%.
Taken in the same sequence, the figures for `C/C(=N\Nc1nc(-c2ccc(Cl)c(Cl)c2)cs1)c1ccccn1` were 100 µM, 3.1 µM, 5 µM, 0.4 µM and 89%.
Take `C/C(=N\Nc1nc(-c2ccc(F)cc2)cs1)c1ccccn1`: the IC50 in the test on HepG2 was 91.2 µM; in the test with Trypanosoma cruzi [1], 3.8 µM; in the test on Trypanosoma cruzi [2], 2.8 µM; on Cruzipain, 0.3 µM. Also, in test [4], the inhibition was found to be 89%.

The values above are taken from ChEMBL document CHEMBL3352772, “2-Pyridyl thiazoles as novel anti-Trypanosoma cruzi agents: structural design, synthesis and pharmacological evaluation” (Eur J Med Chem, 2014).
